Experiments:
[1] = Cmax in Crl:CD(SD)IGS rat at 10 mg/kg, po by HPLC analysis; format: ADME, organism-based; set-up: dose 10 mg/kg, route oral; settings: in vivo
Summary of the method: (§1)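 Non-fasted male Crl:CD(SD)IGS rats, 8 weeks old, n = 3. Dosed 1 mg/kg iv or 10 mg/kg po. Plasma sampled at 5 (iv only), 10 (iv only), 15, 30 min and 1, 2, 4, 8, 24 h. Plasma deproteinized with acetonitrile, supernatant dried under N2, taken up in mobile phase and analysed by HPLC on an ODS column. […] Mean ± SD.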

[2] = AUC (0 to 24 hrs) in Crl:CD(SD)IGS rat at 1 mg/kg, iv by HPLC analysis; format: ADME, organism-based; set-up: time < 24 hr, dose 1 mg/kg, route intravenous; settings: plasma
Summary of the method: (§2)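 Male non-fasted 8-week-old rats, n = 3; 1 mg/kg IV or 10 mg/kg oral. Plasma sampled at 5, 10, 15, 30 min and 1, 2, 4, 8, 24 h after IV dosing, or at 15, 30 min and 1, 2, 4, 8, 24 h after oral dosing. Plasma deproteinized with acetonitrile, dried under N₂, taken up in mobile phase, and analysed by reverse-phase HPLC on an ODS column.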

[3] = Oral bioavailability in Crl:CD(SD)IGS rat at 10 mg/kg by HPLC analysis; format: ADME, organism-based; settings: in vivo; summary of the method: as §1
[4] = molecular target: T1, Steroid 17-alpha-hydroxylase/17,20 lyase (Homo sapiens, UniProt P05093); test: Inhibition of 17,20 lyase activity in human
T1 sequence (P05093 whole entry): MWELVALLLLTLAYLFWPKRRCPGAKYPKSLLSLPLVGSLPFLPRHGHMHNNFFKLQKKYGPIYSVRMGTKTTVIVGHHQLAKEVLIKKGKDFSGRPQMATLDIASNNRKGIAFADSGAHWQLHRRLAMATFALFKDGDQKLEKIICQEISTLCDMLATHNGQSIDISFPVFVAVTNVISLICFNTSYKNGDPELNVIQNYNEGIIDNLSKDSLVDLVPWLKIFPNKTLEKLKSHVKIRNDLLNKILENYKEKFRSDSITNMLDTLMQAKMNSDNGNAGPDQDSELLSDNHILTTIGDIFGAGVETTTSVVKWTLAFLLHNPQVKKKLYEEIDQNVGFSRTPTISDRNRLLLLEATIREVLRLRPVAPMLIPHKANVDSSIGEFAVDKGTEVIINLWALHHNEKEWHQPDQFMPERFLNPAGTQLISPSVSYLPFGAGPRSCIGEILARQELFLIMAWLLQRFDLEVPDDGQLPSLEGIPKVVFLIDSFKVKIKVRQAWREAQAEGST
Summary of the method: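 Recombinant P450c17 (0.5 pmol) with cytochrome b5 (0.5 pmol) and NADPH-P450 reductase (20.8 ng) in 75 mM phosphate pH 7.4 with 1 mM MgCl2. Substrate 10 nM [1,2-3H]-17α-hydroxypregnenolone, 5 mM NADPH, compound 1–1000 nM. Incubated 15 min at 37 °C, ethyl acetate extraction, DHEA separated from substrate by silica TLC (cyclohexane–ethyl acetate 3:2). IC50 taken as 50% reduction in product.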

[5] = AUC (0 to 24 hrs) in Crl:CD(SD)IGS rat at 10 mg/kg, po by HPLC analysis; format: ADME, organism-based; set-up: time < 24 hr, dose 10 mg/kg, route oral; settings: plasma; summary of the method: as §2
Cytochrome P450 2D6 = Cytochrome P450 2D6 (Homo sapiens, UniProt P10635); test: Inhibition of human CYP2D6; format: ADME
Summary of the method: (§3)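 Microsomes from human B-lymphoblastoid cells expressing one CYP isoform, with inhibitor at 3, 10 and 30 µmol/L. Buffer 80 mmol/L phosphate pH 7.4 (Tris-HCl pH 7.4 for CYP2C9) with 10 mmol/L MgCl2 and a NADPH-regenerating system. Inhibitor and substrate preincubated 5 min at 37 °C, then microsomes added to start. Marker reactions: tolbutamide hydroxylation (CYP2C8, CYP2C9), bufuralol 1'-hydroxylation (CYP2D6). Control was methanol alone.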

Cytochrome P450c11B3 = molecular target: T2, Cytochrome P450c11B3 (Rattus norvegicus, UniProt Q64546); test: Inhibition of 11-hydroxylase activity in Sprague-Dawley rat adrenal gland; format: tissue-based
T2 sequence (Q64546 whole entry): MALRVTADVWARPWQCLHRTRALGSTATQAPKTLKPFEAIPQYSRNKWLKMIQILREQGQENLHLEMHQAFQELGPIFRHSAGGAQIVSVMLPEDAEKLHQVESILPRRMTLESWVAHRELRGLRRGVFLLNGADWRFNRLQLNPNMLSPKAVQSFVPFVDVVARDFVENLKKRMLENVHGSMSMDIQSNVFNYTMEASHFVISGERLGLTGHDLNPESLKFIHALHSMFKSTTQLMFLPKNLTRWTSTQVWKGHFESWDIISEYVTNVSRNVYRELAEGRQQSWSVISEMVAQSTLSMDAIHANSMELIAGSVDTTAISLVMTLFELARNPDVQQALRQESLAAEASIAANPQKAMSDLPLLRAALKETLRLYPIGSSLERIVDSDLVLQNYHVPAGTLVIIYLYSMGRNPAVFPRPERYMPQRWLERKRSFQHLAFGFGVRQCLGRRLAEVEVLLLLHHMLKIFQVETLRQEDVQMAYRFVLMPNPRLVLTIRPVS
Summary of the method: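 Mitochondrial fraction from SD rat adrenal glands, 4 µg protein, in 200 mM mannitol, 4.5 mM HEPES, 2.3 mM K phosphate pH 7.4, 0.1 mM EDTA, 0.03% BSA, 4.5 mM NADPH, 11 mM CaCl2. Substrate 10 nM [1,2-3H]-11-deoxycortisol. Test compound 1–1000 nM, diluted in DMF. Incubated 30 min at 37 °C, stopped with ethyl acetate. Final concentrations.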

Cytochrome P450 2C8 = molecular target: T3, Cytochrome P450 2C8 (Homo sapiens, UniProt P10632); test: Inhibition of human CYP2C8; format: ADME; summary of the method: as §3
T3 sequence (P10632 whole entry): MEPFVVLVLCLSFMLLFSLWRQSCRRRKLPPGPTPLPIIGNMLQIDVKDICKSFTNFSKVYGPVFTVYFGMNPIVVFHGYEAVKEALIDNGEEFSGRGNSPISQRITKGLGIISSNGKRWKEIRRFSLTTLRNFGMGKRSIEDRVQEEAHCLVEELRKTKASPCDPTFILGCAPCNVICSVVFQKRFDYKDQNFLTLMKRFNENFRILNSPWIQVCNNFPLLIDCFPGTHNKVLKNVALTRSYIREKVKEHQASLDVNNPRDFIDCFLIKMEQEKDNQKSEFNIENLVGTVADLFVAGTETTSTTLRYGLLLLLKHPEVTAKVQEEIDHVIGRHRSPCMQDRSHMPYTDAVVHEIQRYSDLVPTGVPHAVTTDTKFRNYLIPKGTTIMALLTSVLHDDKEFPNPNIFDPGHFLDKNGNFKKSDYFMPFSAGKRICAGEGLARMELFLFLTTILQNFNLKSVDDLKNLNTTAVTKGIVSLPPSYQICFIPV

Cytochrome P450 2C9 = Cytochrome P450 2C9 (Homo sapiens, UniProt P11712); test: Inhibition of human CYP2C9; format: ADME; summary of the method: as §3
Cytochrome P450 3A4 = Cytochrome P450 3A4 (Homo sapiens, UniProt P08684); test: Inhibition of human CYP3A4; format: ADME
[6] = Tmax in Crl:CD(SD)IGS rat at 10 mg/kg, po by HPLC analysis; format: ADME, organism-based; set-up: dose 10 mg/kg, route oral; settings: in vivo; summary of the method: as §1
[7] = molecular target: T4, Steroid 17-alpha-hydroxylase/17,20 lyase (Rattus norvegicus, UniProt P11715); test: Inhibition of 17,20 lyase activity in Sprague-Dawley rat testicular microsomes; set-up: species or system Testis
T4 sequence (P11715 whole entry): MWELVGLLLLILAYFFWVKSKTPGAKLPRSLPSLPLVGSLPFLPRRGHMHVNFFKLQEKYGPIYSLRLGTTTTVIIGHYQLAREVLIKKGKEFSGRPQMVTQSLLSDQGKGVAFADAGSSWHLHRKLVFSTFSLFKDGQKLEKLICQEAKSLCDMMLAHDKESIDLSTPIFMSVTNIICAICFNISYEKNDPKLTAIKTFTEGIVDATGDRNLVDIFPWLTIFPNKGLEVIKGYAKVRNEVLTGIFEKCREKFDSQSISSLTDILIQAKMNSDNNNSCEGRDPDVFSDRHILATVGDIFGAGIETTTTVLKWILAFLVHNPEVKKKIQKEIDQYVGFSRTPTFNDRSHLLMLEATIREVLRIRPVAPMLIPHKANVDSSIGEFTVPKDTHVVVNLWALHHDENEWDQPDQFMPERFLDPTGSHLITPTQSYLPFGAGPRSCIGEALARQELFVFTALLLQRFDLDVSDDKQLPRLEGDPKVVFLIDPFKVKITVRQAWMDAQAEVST
Summary of the method: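 Testicular microsomes from 13-week-old male SD rats (7 µg protein) in 75 mM phosphate buffer, pH 7.4, with 10 nM [1,2-3H]-17α-hydroxyprogesterone, 5 mM NADPH, and 1–1000 nM test compound (all final). Compounds were diluted in DMF and then in water. Incubation ran 15 min at 37 °C and was stopped with ethyl acetate. IC50 is the concentration that halves product formation.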

Chain of Cytochrome P450 3A4 (P08684 whole entry): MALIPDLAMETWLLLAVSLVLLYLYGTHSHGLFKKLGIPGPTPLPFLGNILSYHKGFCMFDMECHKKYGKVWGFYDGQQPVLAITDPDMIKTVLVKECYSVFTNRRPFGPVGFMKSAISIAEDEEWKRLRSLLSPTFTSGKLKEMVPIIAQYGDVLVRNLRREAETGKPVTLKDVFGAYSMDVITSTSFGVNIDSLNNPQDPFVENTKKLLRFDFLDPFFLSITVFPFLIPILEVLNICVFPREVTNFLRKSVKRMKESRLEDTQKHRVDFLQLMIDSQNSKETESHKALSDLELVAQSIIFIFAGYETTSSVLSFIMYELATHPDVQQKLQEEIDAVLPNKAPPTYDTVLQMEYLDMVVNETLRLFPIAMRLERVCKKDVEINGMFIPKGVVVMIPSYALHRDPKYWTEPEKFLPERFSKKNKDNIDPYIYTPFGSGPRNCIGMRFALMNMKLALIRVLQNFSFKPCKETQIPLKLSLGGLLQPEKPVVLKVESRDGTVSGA
Chain of Cytochrome P450 2D6 (P10635 whole entry, canonical isoform): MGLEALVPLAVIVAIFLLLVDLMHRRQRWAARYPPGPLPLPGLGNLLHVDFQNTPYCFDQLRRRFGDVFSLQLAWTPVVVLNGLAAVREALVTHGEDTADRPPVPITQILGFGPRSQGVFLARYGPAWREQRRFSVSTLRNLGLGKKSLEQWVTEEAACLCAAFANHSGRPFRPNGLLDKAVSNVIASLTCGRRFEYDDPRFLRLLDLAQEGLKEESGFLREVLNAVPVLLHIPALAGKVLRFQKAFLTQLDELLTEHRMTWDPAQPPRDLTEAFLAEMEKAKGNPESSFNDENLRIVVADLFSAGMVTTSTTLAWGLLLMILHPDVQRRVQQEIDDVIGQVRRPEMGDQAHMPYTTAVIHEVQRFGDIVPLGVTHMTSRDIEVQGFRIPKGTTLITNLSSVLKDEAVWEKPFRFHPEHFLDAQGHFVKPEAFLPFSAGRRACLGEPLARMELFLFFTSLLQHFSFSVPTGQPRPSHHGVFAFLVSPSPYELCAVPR
Chain of Cytochrome P450 2C9 (P11712 whole entry): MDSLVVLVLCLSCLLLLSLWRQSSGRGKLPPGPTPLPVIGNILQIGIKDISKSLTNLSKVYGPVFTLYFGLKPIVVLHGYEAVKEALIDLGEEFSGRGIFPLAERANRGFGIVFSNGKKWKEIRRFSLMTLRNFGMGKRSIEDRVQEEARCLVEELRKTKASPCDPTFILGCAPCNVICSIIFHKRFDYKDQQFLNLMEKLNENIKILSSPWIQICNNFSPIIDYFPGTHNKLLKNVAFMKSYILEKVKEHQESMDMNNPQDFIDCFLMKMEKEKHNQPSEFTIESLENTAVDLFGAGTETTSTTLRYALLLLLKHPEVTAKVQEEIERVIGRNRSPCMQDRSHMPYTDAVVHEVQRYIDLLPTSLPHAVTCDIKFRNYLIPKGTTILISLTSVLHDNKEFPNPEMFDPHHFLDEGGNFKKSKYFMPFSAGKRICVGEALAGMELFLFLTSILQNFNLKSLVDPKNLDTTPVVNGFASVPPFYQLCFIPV

Cmax [1]: 2940 ng/mL | AUC(0-t) at 24 h [2]: 573 ng·h/mL | bioavailability [3]: 128% | IC50 [4]: 0.019 µM | AUC(0-t) at 24 h [5]: 7320 ng·h/mL | IC50 (Cytochrome P450 2D6): > 30 µM | IC50 (Cytochrome P450c11B3): > 1 µM | IC50 (Cytochrome P450 2C8): 28 µM | IC50 (Cytochrome P450 2C9): < 3 µM | IC50 (Cytochrome P450 3A4): > 10 µM | Tmax [6]: 25.2 min | IC50 [7]: < 0.01 µM
Structure (SMILES): CC(C)[C@](O)(c1ccc2c3c(ccc2c1)C(=O)N(C)C3)c1cnc[nH]1

Source: ChEMBL document CHEMBL1681730, “17,20-lyase inhibitors. Part 4: design, synthesis and structure-activity relationships of naphthylmethylimidazole derivatives as novel 17,20-lyase inhibitors” (Bioorg Med Chem, 2011)
